The subject of data set [1] is P. falciparum. Kind of data set: Replication assay after 1h treatment and washout. The class given is cell-based, Plasmodium falciparum. Conditions: 1h treatment at different life cycle stages. In a few lines: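 Tightly synchronized parasites were exposed 1 h to inhibitor or DMSO at 1, 10, 18, 30, 38 or 46 h post-invasion. They were then washed 3× and cultured until progeny in DMSO controls reached schizonts (~80 h p.i.). Parasitemia was read by FACS from 3 independent measurements, reported as standard error.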

The test system of data set [2] is P. falciparum. Briefly: P. falciparum replication assay. Type of data set: cell-based, Plasmodium falciparum. The following applies: read-out: EC50Pot; standard 75 h replication assay, ring stage D10 parasites. In a few lines: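 D10 parasites were synchronized by 70% Percoll schizont harvest, a 1 h invasion window and sorbitol. Ring-stage cultures (~2% parasitemia, 0.5% hematocrit) were treated with compound for ~75 h, until DMSO controls reached schizonts. Infected versus uninfected RBCs were counted by FACS. EC50Pot was fitted to a dose response curve.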

Data set [3] concerns the target T1, DPAP1 (Plasmodium falciparum, UniProt Q8IIJ9).
T1 sequence (Q8IIJ9 370-599 limits assumed): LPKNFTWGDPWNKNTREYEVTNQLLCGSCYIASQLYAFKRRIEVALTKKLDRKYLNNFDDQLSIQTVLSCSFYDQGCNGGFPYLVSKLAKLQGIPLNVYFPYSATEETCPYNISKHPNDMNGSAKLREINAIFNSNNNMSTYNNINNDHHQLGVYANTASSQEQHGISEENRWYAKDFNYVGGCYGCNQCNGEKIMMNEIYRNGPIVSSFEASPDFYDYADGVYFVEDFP
T1 sequence (Q8IIJ9 28-209 limits assumed): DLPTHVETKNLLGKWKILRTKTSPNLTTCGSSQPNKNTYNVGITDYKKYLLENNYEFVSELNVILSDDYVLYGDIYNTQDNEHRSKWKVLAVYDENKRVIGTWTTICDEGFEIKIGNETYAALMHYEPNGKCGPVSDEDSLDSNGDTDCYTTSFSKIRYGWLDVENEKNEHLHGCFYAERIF
T1 sequence (Q8IIJ9 600-700 limits assumed): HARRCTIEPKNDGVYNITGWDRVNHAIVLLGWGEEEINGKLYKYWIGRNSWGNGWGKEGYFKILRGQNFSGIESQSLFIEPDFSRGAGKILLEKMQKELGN
The class given is biochemical. In a few lines: (§1)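 Trophozoite or merozoite lysates, or intact schizonts, were used in acetate buffer (50 mM sodium acetate, 5 mM MgCl2, 5 mM DTT, pH 5.5). Lysates were preincubated 30 min with 10 µM inhibitor, then labeled 1 h. FY01 labeled DPAPs (fluorescent SDS-PAGE scan) and 125I-DCG04 labeled falcipains (autoradiography). Loss of band signal indicated inhibition, and IC50s came from quantified gel bands.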

Data set [4] has as its system FPs (FP2/3). Briefly: Competition assay with activity-based probe 125I-DCG04, falcipain labeling. The following applies: parasite lysates. The class given is biochemical, Plasmodium falciparum. In a few lines:
as §1

For data set [5] the following is noted: ref personal communication, David Percival, Merck; cited from earlier work.
Data set [6] concerns P. falciparum. Kind of data set: Phenotypic effects in Geimsa-stained thin blood smears. Type of data set: cell-based, Plasmodium falciparum. Conditions: schizonts treated 24 h. In a few lines:
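Synchronous schizont-stage cultures were exposed to inhibitor for 24 h across increasing concentrations. Morphology was assessed on Giemsa-stained thin blood smears.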

Data set [7] concerns DPAP3. Kind of data set: Competition assay with activity-based probe FY01, DPAP3 labeling. The class given is biochemical, Plasmodium falciparum. The following applies: parasite lysates. In a few lines: as §1
For data set [8], the target named is T1, DPAP1. Kind of data set: DPAP1 specific fluorogenic assay. The class given is biochemical. In a few lines: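 DPAP1 activity was assayed at 25 °C in pH 5.5 acetate buffer with 1% parasite lysate and 10 µM (Pro-Arg)2-Rho. Turnover was read for 5 min (ex 492/em 523 nm). Lysates were pretreated with inhibitor for set times (0.1–2 h). IC50 came from dose response fits. For ki, v/v0 relative to DMSO was fitted to a simple irreversible inhibitor model.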

Data set [9] in a line: Stability after overnight incubation in mouse serum. Type of data set: in vitro ADME. Conditions: 37 °C. In a few lines: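 Inhibitor was incubated overnight at 37 °C in mouse serum. Remaining potency was tested as the ability to block FY01 labeling of DPAP1 in parasite lysates, run before and after serum exposure.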
The test system of data set [10] is NK65 P. berghei parasites. Kind of data set: P. berghei mouse model of malaria, parasitemia. The class given is in vivo, Balb/c mice. Conditions: Figure S2.
The nature of data set [11]: Compound toxicity and pharmacokinetics in mice. The class given is in vivo. The following applies: Figure S2.
Data set [12] relates to HFF cells. Kind of data set: Cell toxicity, CellTiter-Glo. The class given is cell-based, human. Conditions: ATP production after 24 h treatment of HFF cells with 0.01–100 µM compound. In a few lines: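 HFF cells were incubated 24 h with inhibitor (0.01–100 µM) or DMSO. Viability was read as ATP by CellTiter-Glo. EC50Tox was obtained by fitting the data to a dose response curve.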

The values below come from PMC2929396 (Chemistry & biology, 2010).

Like-named read-outs stand apart in the source and are kept apart here.

For the compound `C[C@H](N)C(=O)N[C@@H](Cc1ccc(I)cc1)C(=O)C=[N+]=[N-]` [Ala-4(I)Phe-DMK], the “sensitivity at trophozoite stage relative to other stages” value in data set [1] is given as 10 times. Moreover, the EC50 in data set [2] was 2.8 nM. For the same compound, in data set [3] (lysates, 30 min with 10 µM inhibitor then 1h FY01), the “block of DPAP1 labeling by ABP” value is listed as “efficiently blocked labeling”. For the same compound, the “selectivity towards DPAP1 over DPAP3 and the FPs” value in data set [3] (other papain fold cysteine proteases of P. falciparum) was “at least 1000 fold”. The “inhibition of FPs (ABP labeling)” value in data set [4] was “but not FPs or DPAP3”. The “pharmacokinetic (PK) properties” value in data set [5] was “very poor”. The “concentration inducing schizont arrest and a FV defect” value in data set [6] was ≥ 1 µM. For the same compound, the “inhibition of DPAP3 (ABP labeling)” value in [7] is recorded as “but not FPs or DPAP3”. For the same compound, the IC50 in data set [8] (read-out: IC50DPAP1,1h, 1h, lysates) was determined as 6.4 nM; in data set [8] (read-out: IC50DPAP1,2h, 2h treatment of parasite lysates) it was 2 nM. Moreover, the “second order rate constant of inhibition (ki)” value in data set [8] (trophozoite lysates incubated with inhibitor 0.1–2h) is 35000 ± 3000 M⁻¹ s⁻¹. For the same compound, the “ability to inhibit DPAP1 after incubation in mouse serum” value in data set [9] was “lost virtually all of their activity”.

Regarding `CCC[C@H](N)C(=O)N[C@H](/C=C/S(=O)(=O)c1ccccc1)CCc1ccccc1` [JCP-410], the effect in vivo result in [10] is on record as “no effect”. For the same compound, the PK properties result in data set [11] was “poor”.

As to `CCCCC(C(=O)COC(=O)c1c(C)cccc1C)n1cc(C2(N)CCCCC2)nn1` (stereo not shown) [ML4091], the EC50 in data set [2] is 6000 nM. In addition, the EC50Tox in data set [12] is recorded as 12000 (3000) nM.

Turning to `CCCCC(C(=O)COc1c(F)c(F)cc(F)c1F)n1cc(C2(N)CCN(C(N)=O)CC2)nn1` (stereo not shown) [ML4154], the EC50 in data set [2] came to 45000 nM. In addition, the EC50Tox in data set [12] is 30000 (5000) nM.

Turning to `CCCCC(C(=O)COc1c(F)c(F)cc(F)c1F)n1cc(C2(N)CCNCC2)nn1` (stereo not shown) [ML4162], the EC50 in data set [2] amounted to 220 nM. The EC50Tox in data set [12] is 68000 (4000) nM.

For `CCCCC(C(=O)COc1c(F)c(F)cc(F)c1F)n1cc(C2(N)CCN(C(C)=O)CC2)nn1` (stereo not shown) [ML4163], in data set [2], the EC50 is > 100000 nM. Also, the EC50Tox in [12] is given as > 100000 nM.
